Experimental data of several laboratories.
Protocols differ between the studies behind these lines.
Target: Tyrosine-protein kinase Fes/Fps (FES, Homo sapiens, UniProt P07332)

Cn1nc(C(=O)NCc2ccc(C(=O)O)cc2)cc1-c1ccc2[nH]ccc2c1  remaining binding (cell-free assay, competition with immobilised ligand; 0.1 µM): 95%
CN(C)c1ncc(F)c(-c2cnn3ncccc23)n1  remaining binding (binding; 1 µM): 87%
CC(C)(O)c1cncc(-c2nc3ccc(F)cc3n2C2CC2)c1  remaining binding (cell-free assay, competition with immobilised ligand; 1 µM): 100%
O=C(NCCCN1CCOCC1)c1ccc(Nc2nccc(-c3cc4ccccc4s3)n2)cc1  remaining binding (binding, competition with immobilised ligand; 1 µM): 85%
Cc1c[nH]c2nccc(Oc3c(F)cc(Nc4cc(Cl)nc(N)n4)cc3F)c12  remaining binding (cell-free assay, competition with immobilised ligand; 0.1 µM): 100%
O=C(c1ccc(Nc2ncc(Cl)c(-c3cc4ccccc4s3)n2)cc1)N1CCC(N2CCCC2)CC1  remaining binding (binding, competition with immobilised ligand; 1 µM): 74%
O=C(Nc1c[nH]nc1C(=O)NC1CCNCC1)c1cc(F)cc(F)c1  remaining binding (binding, competition with immobilised ligand; 1 µM): 100%
Nc1ncc2c(n1)-c1c([nH]c3ccc(C#CC4CC4)cc13)CCCC2  remaining binding (binding, competition with immobilised ligand; 1 µM): 100%
CC1CCCN1c1nccc(-c2cnn3ncccc23)n1 (stereo not shown)  remaining binding (binding; 1 µM): 100%
O=C(c1ccc(Nc2nccc(-c3cc4ccccc4s3)n2)cc1)N1CCC(N2CCCC2)CC1  remaining binding (binding, competition with immobilised ligand; 1 µM): 93%
Cc1c(NC(=O)c2cc(C(N)=O)nc3cc(F)ccc23)c(C(F)(F)F)nn1Cc1ccc(C(C)(C)C)cc1  remaining binding (cell-free assay, competition with immobilised ligand; 1 µM): 100%
N[C@H]1CCN(c2nccc(-c3cnn4ncccc34)n2)C1  remaining binding (binding; 1 µM): 100%
CNC(=O)[C@@H]1CC[C@@H](n2c(-c3ccc4cnccc4c3)nc3ccc(C(=O)NCc4cccc(C(N)=O)c4)cc32)C1  remaining binding (binding, competition with immobilised ligand; 1 µM): 86%
C[C@@H]1CCN(c2nccc(-c3cnn4ncccc34)n2)C1  remaining binding (binding; 1 µM): 100%
C=CC(=O)N1CCC(C(=O)NCC(=O)N2CCN(c3nc(-c4cnc(N)nc4C(F)F)nc(N4CCOCC4)n3)CC2)CC1  remaining binding (binding, competition with immobilised ligand; 1 µM): 100%
Cc1cnn2ncc(-c3ccnc(N(C)C)n3)c2c1  remaining binding (binding; 1 µM): 93%
O=C(O)[C@H]1[C@H](Cn2nnc3ccccc3c2=O)CC[C@@H]1C(=O)c1ccc(OCCC2CCOCC2)cc1  remaining binding (cell-free assay, competition with immobilised ligand; 1 µM): 100%
COc1cnc(Nc2cccc(S(N)(=O)=O)c2)nc1N1CCN(c2ccccc2)CC1  remaining binding (binding, competition with immobilised ligand; 1 µM): 100%
CS(=O)(=O)N1CCCC(NC(=O)[C@H](CCC2CCCCC2)NC(=O)c2ccc(CNc3ncnc4c3nnn4-c3ccccc3)cc2)C1 (stereo partly shown)  remaining binding (cell-free assay, competition with immobilised ligand; 0.1 µM): 87%
CN(C)c1nccc(-c2cnn3ncccc23)n1  remaining binding (binding; 1 µM): 100%
CNC(=O)Nc1ccc2c(c1)[C@@]1(CC2)OC(=O)N(CC(=O)N(Cc2ccc(F)cc2)[C@@H](C)C(F)(F)F)C1=O  remaining binding (cell-free assay, competition with immobilised ligand; 1 µM): 85%
CN(CCCC(F)(F)F)c1nccc(-c2cnn3ncccc23)n1  remaining binding (binding; 1 µM): 95%
